Screening data from PubChem BioAssay.
Hits are enriched below; roughly 2.3% of the tested compounds scored in any of these assays.
SIAE inh: human SIAE inhibitors, primary screen, biochemical, fluorescence polarization, FP-Rh probe, 1536-well HTS. Sialate O-acetylesterase (Homo sapiens), Q9HAT2. SIAE FP-Rh probe binding. inhibition, % at 9.66 µM. 370,000 tested, 0.69% active. AID 1053197, 2014;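 active means inhibition above a cutoff: mean of compounds within the control limits plus 3 SD of those, cut at about 17% in these data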;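 further: 0% = plate median of compound wells and 100% = probe without SIAE protein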
Target sequence (Q9HAT2 whole entry, looked up): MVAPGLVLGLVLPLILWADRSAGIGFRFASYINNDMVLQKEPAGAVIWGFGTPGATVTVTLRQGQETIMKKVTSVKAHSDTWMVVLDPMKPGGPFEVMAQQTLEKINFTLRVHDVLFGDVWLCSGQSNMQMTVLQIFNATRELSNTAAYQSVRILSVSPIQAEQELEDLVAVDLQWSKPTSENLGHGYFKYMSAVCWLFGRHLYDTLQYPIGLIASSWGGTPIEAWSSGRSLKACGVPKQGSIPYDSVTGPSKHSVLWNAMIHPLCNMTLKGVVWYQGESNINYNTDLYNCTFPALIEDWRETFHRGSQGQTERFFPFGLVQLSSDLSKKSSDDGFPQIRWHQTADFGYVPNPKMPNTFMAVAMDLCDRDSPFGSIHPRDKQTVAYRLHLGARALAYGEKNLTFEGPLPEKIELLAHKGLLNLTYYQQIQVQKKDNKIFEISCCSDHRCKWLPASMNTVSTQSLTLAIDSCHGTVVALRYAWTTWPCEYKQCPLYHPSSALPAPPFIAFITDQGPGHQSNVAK
mABHD4 FP: ABHD4 inhibitors, primary screen, biochemical, fluorescence polarization, mouse; purified mABHD4, FP-Rh probe fluorescence polarization; 370,000 tested, 0.54% active; inhibition, % at 8.92 µM; (Lyso)-N-acylphosphatidylethanolamine lipase (Mus musculus), Q8VD66;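 active means inhibition exceeding the mean over every tested compound plus 3 SD, cut at about 30% in these data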;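 further: 0% = plate median of compound wells and 100% = S159A mutant with DMSO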
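Material: mouse ABHD4 enzyme, wild type; Benchmarks: S159A mutant high control, sample median low control; Buffer or medium: HEPES pH 7.0, NaCl, Pluronic buffer; Signal: fluorescence polarization; Read-out: percent inhibition of probe binding, normalized to plate controls; Timing: pre-incubation 45 min, probe exposure 60 min, at 25 °C; Dosing: 8.92 µM, single dose.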
HTRA1 inh: HTRA1 serine protease inhibitors, primary screen, biochemical, fluorescence polarization, HTS; recombinant HTRA1, FP-rhodamine activity-based probe; inhibition, % at 5.96 µM; 340,000 tested, 0.5% active; AID 504803, 2011; in the data active means inhibition above about 36%;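 further: 0% = enzyme with DMSO and 100% = wells lacking enzyme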
TCR-CD3 inh: inhibitors of human TCR-CD3 interaction, primary screen, biochemical, fluorescence, TAMRA-labeled TCR probe. inhibition, % at 9.4 µM. 360,000 tested, 0.37% active. AID 651800, 2012; in the data active means inhibition above about 19%;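 further: recombinant mutant TCR 2C K166C tagged with TAMRA read by polarization; 0% = receptor in buffer alone and 100% = receptor with positive control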
pPAFAH inh: pPAFAH enzyme inhibitors, primary screen, biochemical, fluorescence polarization, human. Platelet-activating factor acetylhydrolase (Homo sapiens), Q13093. recombinant pPAFAH, FP-rhodamine probe fluorescence polarization. 330,000 tested, 1.5% active. AID 463082, 2010. inhibition, % at 3.39 µM;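 active means inhibition above the mean inhibition across the screen plus 3 SD, cut at about 25% in these data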;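 further: inhibitors block binding of the rhodamine activity-based probe so polarization drops; 0% = enzyme with DMSO and 100% = wells lacking pPAFAH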
mABHD4 conf: ABHD4 inhibitors, retest, confirmation, biochemical, fluorescence polarization, mouse | shares compounds with mABHD4 FP | purified mABHD4, FP-Rh probe fluorescence polarization | inhibition, % at 8.92 µM | 1,800 tested, 55% active | AID 720658, 2013;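 active means mean inhibition across replicates above the hit cutoff set in the primary screen, cut at about 30% in these data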;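 further: 0% = wild-type ABHD4 with DMSO and 100% = catalytically dead S159A mutant with DMSO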
Active calls of the source: *; · = no result given.

SMILES	SIAE inh	mABHD4 FP	HTRA1 inh	TCR-CD3 inh	pPAFAH inh	mABHD4 conf
CC(C)C[C@H](NC1(C(=O)NC2CCCCC2)CCC1)C(=O)NCC(c1ccccc1)c1ccccc1	-5.2	7.1	·	·	·	·
Oc1ccccc1N=Cc1sc2ccccc2c1Cl	11.7	32.4*	6.1	6.0	11.0	-5.9
COc1ccc(OC)c(S(=O)(=O)N(CC(=O)NC2CCC(C)CC2)c2cc(C)cc(C)c2)c1 (stereo not drawn)	-4.0	4.8	·	·	·	·
CCCCOc1cccc(OCC(=O)Nc2nc3ccccc3[nH]2)c1	-2.8	43.4*	-7.3	1.8	3.8	26.3
CCc1ccc(N2C(=O)C[C@@](C#N)(C(=O)OC)[C@H]2c2ccccc2)cc1	2.6	10.3	·	·	·	·
O=C(NC1CCCC1)C(c1ccccc1)n1c(CSCCOc2ccccc2)nc2ccccc21 (stereo not drawn)	-13.0	-0.6	·	-6.9	·	·
CCNC(=O)N1CCN(c2ccc(N3CCN(C(=O)NCC)[C@@H](C)C3)c(C)c2)[C@H](C)C1	6.0	-3.2	·	-2.5	·	·
Cc1cc2c(cc1C)-n1nnnc1C(N1CCN(C(=O)OCc3ccccc3)CC1)C(=O)N2 (stereo not drawn)	2.5	6.6	·	-4.0	·	·
CC1(C)CC2CC(C)(CN2S(=O)(=O)c2ccc(C(=O)Nc3cc(S(=O)(=O)N4CCOCC4)ccc3Cl)cc2)C1 (stereo not drawn)	-9.6	6.7	-27.9	4.6	0.8	·
COC(=O)C1CN(Cc2ccc(F)cc2)CCS(=O)(=O)N1Cc1cn(Cc2ccc(C)cc2)nn1 (stereo not drawn)	4.4	7.3	·	·	·	·
CCOC(=O)N1CCN(C(=O)C[C@H]2C[C@@]3(C(=O)OC)C(=C[C@H](C(C)(C)C)O[C@@H]3C)N(CCC3=CCCCC3)C2=O)CC1	-3.0	-6.6	·	-6.4	·	·
O=C(O)c1ccc(C=NN=Cc2ccco2)cc1	5.6	-9.1	1.7	-4.3	·	·
CN(C(=O)c1cccc(NC(=O)Cc2ccc(NC(=O)C3CCCN(C(=O)c4ccccc4)C3)cc2)c1)C1CC1 (stereo not drawn)	2.6	-15.6	·	7.2	·	·
Nc1cc2c(cc1[N+](=O)[O-])-c1ccccc1C2=NO	-14.9	49.4*	9.3	-5.6	·	21.3
CC(=O)Nc1cc2c(cc1[N+](=O)[O-])-c1ccccc1C2=NO	-11.2	1.9	-6.0	0.8	·	·
CC(=O)Nc1ccc2c(c1)C(=O)c1ccccc1C2=O	-5.9	8.7	8.1	1.7	5.8	·
O=C(C1=C(O)C(=O)N(CCc2ccccc2)C1c1cccs1)c1ccco1 (stereo not drawn)	-3.1	35.1*	1.4	0.3	-5.2	31.5*
CCCOc1cccc(OCC(=O)Nc2nc3ccccc3[nH]2)c1	-3.2	31.2*	-6.2	-3.7	-9.3	26.4
COc1cccc(NC(=O)C2CCCN2C(=O)NCc2ccccc2)c1 (stereo not drawn)	3.9	-3.8	·	·	·	·
CCN(c1ccccc1)S(=O)(=O)c1cc(C(=O)OC2CCOC2=O)ccc1C (stereo not drawn)	4.8	30.7*	3.4	-1.1	3.3	23.3
COc1cc(CNc2ncnc3c2ncn3[C@H]2CN(CCN3CCOCC3)C[C@@H](CO)O2)cc(OC)c1OC	-3.5	9.8	·	-4.2	·	·
Cc1ccc(/C=C2\SC(=S)N(C3CCS(=O)(=O)C3)C2=O)o1 (stereo not drawn)	4.6	34.3*	14.0	0.0	11.2	-6.5
COc1ccc(NC(=O)c2ccccc2NC(=O)NC2CCCCC2)cc1	-7.9	46.8*	-8.0	6.0	0.1	-6.8
CC1CCN(c2ccc(C(=O)O)cc2NS(=O)(=O)c2ccc(Br)cc2)CC1	7.4	39.4*	-9.6	-3.3	3.4	31.0*
CC(C)CNS(=O)(=O)/C=C/c1cc2c(cc1CNC(=O)OC(C)(C)C)OCO2	13.3	-4.0	·	·	·	·
S=C(NC1CCCCC1)N(CCc1nc2ccccc2[nH]1)C1CCCC1	-1.4	50.7*	-23.2	2.9	-0.6	52.9*
CC(=O)c1oc2ccccc2c1NC(=O)COC(=O)c1ccc(-n2nc(C)cc2C)cc1	1.2	-3.1	-9.4	4.6	9.2	·
CCc1cc(-c2ccc3c(c2)COc2c4ccccc4nn2-3)on1	-3.4	31.6*	-21.8	-1.6	7.7	-7.3
